# Screens (PubChem BioAssay)
# Ins promoter up – MIN6 insulin promoter up-regulation | MIN6 insulin promoter-GFP reporter, high-content imaging; active compounds read high | z-score at 5 µM | actives 0.3% (n = 190,000);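 active = z-score above 3 at 5 µM with at least 500 cells counted in the well; inconclusive = wells under 500 cells, flagged as cytotoxic or low count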
# RBBP9 inh – blocks human serine hydrolase RBBP9. actives 0.2% (n = 220,000). inhibition, % at 7.94 µM. recombinant RBBP9, FP-Rh probe fluorescence polarization. O75884;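 active = inhibition above the campaign mean of all tested compounds plus 3 SD, cut at about 14% in these data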;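 also: plate controls were DMSO wells with RBBP9 for no effect and wells lacking RBBP9 protein for full effect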
#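 Test system: recombinant human RBBP9; Timing: 30 min then 45 min, 25 °C; Detection: fluorescence polarization; Control set: RBBP9 with DMSO as uninhibited control, no-protein wells as full inhibition; Compound dosing: one concentration, 7.94 µM nominal, 0.794% DMSO; Probe or stimulus: FP-Rh activity-based probe, 375 nM before mixing.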
# Wee1 degr inh – blocks degradation of human Wee1 kinase. P30291. HeLa Luc-Wee1K328M stability, luciferase luminescence; 100% = proteasome inhibitor MG132 effect. reporter increase, % at 5 µM. actives 1.2% (n = 220,000). AID 1321;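 active = activation above the mean of all tested compounds plus 3 SD, set per screening run, cut at about 8.8% in these data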;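 also: cells exposed to compound for 20 h before luminescence read; 0% = DMSO alone and 100% = MG132 at 30 µM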
# Target sequence (P30291 whole entry K328M): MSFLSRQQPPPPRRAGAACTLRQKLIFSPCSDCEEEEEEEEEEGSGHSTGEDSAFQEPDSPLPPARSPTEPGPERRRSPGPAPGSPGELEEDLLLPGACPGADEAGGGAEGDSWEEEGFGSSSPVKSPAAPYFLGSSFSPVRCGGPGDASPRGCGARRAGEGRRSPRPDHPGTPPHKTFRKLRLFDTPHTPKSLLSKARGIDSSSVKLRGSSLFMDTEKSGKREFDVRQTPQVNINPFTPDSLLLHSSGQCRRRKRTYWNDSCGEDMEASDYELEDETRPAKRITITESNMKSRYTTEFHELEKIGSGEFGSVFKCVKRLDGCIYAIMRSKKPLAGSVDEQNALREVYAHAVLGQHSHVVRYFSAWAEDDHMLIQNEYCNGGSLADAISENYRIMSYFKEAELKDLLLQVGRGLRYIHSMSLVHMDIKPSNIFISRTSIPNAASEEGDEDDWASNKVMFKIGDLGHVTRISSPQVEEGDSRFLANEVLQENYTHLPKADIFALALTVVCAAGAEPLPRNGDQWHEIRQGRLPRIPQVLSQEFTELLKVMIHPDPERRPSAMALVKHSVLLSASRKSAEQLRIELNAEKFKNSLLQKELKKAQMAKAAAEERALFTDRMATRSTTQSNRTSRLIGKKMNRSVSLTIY
# Mdm2 ligase inh – inhibitors of human Mdm2 E3 ubiquitin ligase; Q00987; cell-based MDM2 ubiquitination luciferase reporter, 2 h; 0 = plate control, 100 = twice control, blank-subtracted; signal enhancement, % at 5 µM; actives 0.11% (n = 210,000);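 active = signal enhancement of 30% or more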;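 also: luminescence tracks abundance of the self-degrading MDM2-luciferase fusion protein; higher signal means inhibition of MDM2 E3 ligase activity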
#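 Assay system: stable mammalian line carrying autodegrading MDM2–luciferase fusion reporter; amount: 2000 cells seeded into each well; buffer or medium: DMEM; benchmarks: plate control and blank wells; signal: luciferase luminescence; timing: 2 h compound exposure at 37 °C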
# Hsp70 activator – switches on Hsp70 transcription | HeLa Hsp70 promoter luciferase reporter, luminescence; scaled: vehicle 0, proteasome-inhibitor control 100% | actives 0.04% (n = 200,000) | activation, % at 10 µM;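 active = activation above the mean across all tested compounds plus 3 SD, cutoff set per campaign, cut at about 5.5% in these data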;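 also: 100% = MG132 at 30 µM as the positive control and 0% = DMSO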
# INS promoter inh – TRM-6 insulin promoter activity inhibition | actives 0.9% (n = 130,000) | inhibition, % at 2 µM | TRM-6 cells (human fetal islet line), insulin promoter-eGFP reporter, imaging; reporter expression induced with tamoxifen;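 active = inhibition above the mean plus 3 SD, with well images judged a real hit on visual review, cut at about 60% in these data, passing the limit was not always enough; inconclusive = inhibition over the cutoff but images rejected on review; inactive = inhibition not above the cutoff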
# Starred values were filed as active, the others as inactive; ? = inconclusive; · = no result shown. An excerpt weighted towards active compounds, which were near 2.2% of everything screened.
SMILES,Ins promoter up,RBBP9 inh,Wee1 degr inh,Mdm2 ligase inh,Hsp70 activator,INS promoter inh
CCCCN1C(=O)C(C2c3ccccc3C(=O)N2Cc2ccccc2)C(=O)NC1=S (centres undefined),-0.04,2,9.9*,-23,0,-26
C/C1=C\[C@@H](C)C/C=C/[C@H]2[C@@H]3O[C@]3(C)[C@@H](C)[C@H]3[C@H](Cc4c[nH]c5ccccc45)NC(=O)[C@]32C(=O)/C=C/C(=O)[C@@H]1O,1.6,0,-1,33*,0,·
Oc1cc2c(cc1O)[C@H]1c3ccccc3CN[C@@H]1CC2,-0.75,22*,-1,·,0,·
CC(=NCc1cccnc1)c1c(O)n(-c2ccccc2)c(=O)[nH]c1=O,1.3,-4,0,-8,0,-24
CC(C)(C)c1ccc(O)c(CN2CCN(c3ccccc3)CC2)c1,-0.47,-2,-2,-5,0,82*
CC1=C(C(=O)N2CCC3(CC2)OCCO3)C2(CCC(C)CC2)OC1=O (centres undefined),0.17,-10,-2,-5,0,73*
CC(C)CCOC(=O)c1c(N)n(CC2CCCO2)c2nc3ccccc3nc12 (centres undefined),-0.32,4,10*,-7,0,7
C[C@@H]1C[C@H]2OC(=O)C3(CO3)[C@H]2[C@H](O)[C@]2(C)C(=O)C3OC3[C@@H]12 (some centres undefined),·,·,·,-7,·,·
COc1ccc(CC(=O)N2CCN(C)CC2)cc1,3.5*,-2,2,-1,0,-6
CCC(=NCc1cccnc1)c1c(O)n(Cc2ccccc2)c(=O)[nH]c1=O,-0.74,-7,4,-21,0,-85
CC(=O)Nc1ccccc1OP1(=O)COc2ccccc2OC1,-0.67,-10,7,-11,0,77*
Cc1ccc(-c2nc3ccccc3c(=O)n2-c2cccc(O)c2)cc1,·,-10,2,-24,0,-60
Nc1cc2nc3ccccc3nc2cc1N,3.7*,3,-1,-23,·,·
O=C(C1CC(=O)N(C2CCCCC2)C1)N1CCC2(CC1)OCCO2 (centres undefined),2.1,5,3,-2,0,-7
Cc1ccc2ccccc2c1NC(=O)CNC1CCCCC1,0.05,4,10*,-5,0,3
Cc1cc(Oc2ccc(C(F)(F)F)cc2[N+](=O)[O-])c2c3c(c(=O)oc2c1)CCCC3,0.08,-5,-4,-11,0,·
COc1c(C)cc(C(=O)C2CCCN(Cc3cccc(C)n3)C2)cc1C (centres undefined),-0.46,-7,3,-8,0,-30
C=C1C(=O)O[C@@H]2C[C@@H](C)[C@@H]3C=CC(=O)[C@@]3(C)[C@@H](O)[C@H]12,·,·,·,53*,·,·
Cc1ccc(N2CCN(CCc3ccccc3)CC2)cc1,0.32,-5,1,-10,0,-14
Cc1ccc(S(=O)(=O)N2CCCCC2)cc1NC(=O)CN1CC=C(c2ccccc2)CC1,-0.32,-2,9.2*,-16,0,-16
CCc1ccccc1NC(=O)CNC1CCCCC1,0.08,3,-1,-15,0,·
NC1=NC(=O)C(c2ccccc2)O1 (centres undefined),0.51,-5,10*,·,0,·
CCOc1ccc(-n2c(O)c(N=Nc3c(C)n(C)n(-c4ccccc4)c3=O)c(=O)[nH]c2=O)cc1,-0.14,-12,4,-13,·,·
C#CCN1CCN(c2cccc(C(F)(F)F)c2)CC1,-0.24,-1,-3,-2,0,56
O=C(Cc1ccccc1)Oc1ccccc1N1C(=O)CCC1=O,·,-5,-3,-4,2,6
SMILES,Ins promoter up,RBBP9 inh,Wee1 degr inh,Mdm2 ligase inh,Hsp70 activator,INS promoter inh
O=C1NC(=O)C2(C(=O)N1)C(c1ccc(F)cc1)NC(=S)NC2c1ccc(F)cc1 (centres undefined),-1,-10,1,0,0,9
CCCCc1ccc2[nH]cc(CCN)c2c1,3.1*,-6,-1,-13,0,10
c1ccc2c(CN3CCN(C4CCCCC4)CC3)c[nH]c2c1,-1.6,0,11*,-7,0,·
CCN1C(=O)C(=C/C=C/c2ccco2)C(=O)N(CC)C1=S,0.57,-33,-2,47*,0,29
CCN(CC)C(=O)c1ccc(NC(=O)c2cccc(F)c2)cc1,0.13,-2,8.8*,-15,0,?
O=C(O)c1nonc1-c1nonc1C(=O)O,-0.15,4,18*,0,0,-22
Cc1oc(-c2ccc(F)cc2F)nc1CN1C[C@@H]2C[C@@H](C1)c1cccc(=O)n1C2,-0.67,2,-2,-5,0,·
O=C1CC(C(=O)N2CCC3(CC2)OCCO3)CN1CCc1ccccc1 (centres undefined),0.09,-2,1,8,0,80*
CC1CN(CCc2ccccc2)CC(C)O1 (centres undefined),1.5,6,0,-1,0,70*
CC(C)N1C(=O)/C(=C/C=C/c2ccco2)C(=O)N(Cc2ccco2)C1=O,-0.28,-4,-3,13,0,·
c1ccc2c(CN3CCCCCCC3)c[nH]c2c1,-2.2,-9,-4,-9,0,·
COc1cc(CN=Cc2c(O)n(C(C)(C)C)c(=O)[nH]c2=O)cc(OC)c1,0.2,-10,-2,-18,·,·
Brc1ccc2c(c1)C(OC1CN3CCC1CC3)c1ccccc1CS2 (centres undefined),-3.4,1,3,-4,0,-22
CCOP(=S)(OCC)Oc1cc(C)oc(=O)c1Cl,-0.42,-11,1,-16,·,·
COc1cc(C=C2C(=O)NC(=O)NC2=O)ccc1OCc1ccc([N+](=O)[O-])cc1,0.27,-7,12*,-22,1,·
NCCc1c[nH]c2ccccc12,0.53,5,-2,19,-1,-5
O=C1NC(=O)N(c2cccc(Cl)c2)C(=O)/C1=C\c1ccc(Sc2nc3ccccc3[nH]2)o1,0.37,-163,11*,·,0,21
CCCCCn1c(=O)c(C(=O)Nc2nc3ccccc3[nH]2)c(O)c2ccccc21,-3.3,1,10*,-11,·,·
c1ccc2c(N3CCNCC3)nsc2c1,3.1*,-7,-4,-11,0,·
Cc1cccc(NC(N)=S)c1,-0.1,-7,-2,-12,0,33
CCCCn1c(=O)c(C(=O)Nc2nc3ccccc3[nH]2)c(O)c2ccccc21,0.07,·,·,·,·,·
Clc1ccccc1CN1CCN(c2ccccc2)CC1,·,-2,-1,-1,0,-45
COc1ccc(-c2cc(=O)c3c(OC)c(OC)c(OC)cc3o2)cc1,1.6,3,9.3*,-14,0,·
c1ccc2oc(N3CCNCC3)nc2c1,1.6,-5,0,-9,0,·
